Laboratory results: paper PMC8915966 (Proceedings of the National Academy of Sciences of the …, 2022)
Where no end group is shown, it is not given here.

What was measured:
RAW 264.7 cells = assay: Cytotoxicity, WST-8 assay; type: cell-based; settings: 24 h
[1] = test system: E. coli K1-infected ICR mice; assay: E. coli K1 sepsis mouse model; type: in vivo
[2] = test system: FITC-LPS binding to RAW 264.7 cells; assay: Flow cytometry of FITC-LPS binding to RAW 264.7 cells; type: cell-based; settings: posttreatment with 40 μM peptide, FITC-LPS 40 μg/mL, 30 min, 4 °C; MFI
Procedure, shortened: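 RAW 264.7 cells (10⁶) were exposed under serum-free conditions at 4 °C for 30 min to test compound (40 μM) or FITC-labelled E. coli O55:B5 LPS (40 μg/mL), given before or after the other. Cells were PBS-washed and surface fluorescence was read by flow cytometry as MFI (%). Three independent experiments, mean ± SEM, one-way ANOVA with Dunnett's test.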

ICR mice = assay: In vivo toxicity; settings: for kidney histology, in words: 20 mg/kg, two doses for 3 d, hematoxylin and eosin
Procedure, shortened: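 Female ICR mice, n = 5 per group, received test compound i.p. at a low (5 mg/kg/day for 5 d) or high (20 mg/kg twice per day for 3 d) regimen. Serum creatinine, AST and ALT were measured and compared with controls by one-way ANOVA with Dunnett's test; mean ± SEM.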

TLR4 [3] = target: TLR4 (Homo sapiens, UniProt O00206); assay: SPR binding to TLR4
TLR4/MD-2 = TLR4/MD-2 (Homo sapiens, UniProt O00206+Q9Y6Y9); assay: SPR binding to TLR4/MD-2 complex
MD-2 [4] = target: T1, MD-2 (Homo sapiens, UniProt Q9Y6Y9); assay: SPR binding to MD-2
T1 sequence (Q9Y6Y9 19-160): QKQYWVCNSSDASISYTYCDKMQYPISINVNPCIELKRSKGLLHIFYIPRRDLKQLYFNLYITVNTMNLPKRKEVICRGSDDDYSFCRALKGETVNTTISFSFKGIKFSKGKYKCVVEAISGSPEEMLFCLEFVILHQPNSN

TLR4 [5] = settings: read-out: binding affinity of LPS to TLR4; cited from earlier work
MD-2 [6] = settings: read-out: binding affinity of LPS to MD-2; cited from earlier work
[7] = target: TLR4/MD-2 complex (human) (UniProt O00206); assay: SPR
[8] = 1 mg/kg i.p., E. coli K1 5 × 10^6 CFU/mouse, serum
[9] = 20 mg/kg i.p. twice per day for 3 d, ICR mice, n = 5

Sequence of TLR4/MD-2 complex (human) (O00206 24-839, one chain of several): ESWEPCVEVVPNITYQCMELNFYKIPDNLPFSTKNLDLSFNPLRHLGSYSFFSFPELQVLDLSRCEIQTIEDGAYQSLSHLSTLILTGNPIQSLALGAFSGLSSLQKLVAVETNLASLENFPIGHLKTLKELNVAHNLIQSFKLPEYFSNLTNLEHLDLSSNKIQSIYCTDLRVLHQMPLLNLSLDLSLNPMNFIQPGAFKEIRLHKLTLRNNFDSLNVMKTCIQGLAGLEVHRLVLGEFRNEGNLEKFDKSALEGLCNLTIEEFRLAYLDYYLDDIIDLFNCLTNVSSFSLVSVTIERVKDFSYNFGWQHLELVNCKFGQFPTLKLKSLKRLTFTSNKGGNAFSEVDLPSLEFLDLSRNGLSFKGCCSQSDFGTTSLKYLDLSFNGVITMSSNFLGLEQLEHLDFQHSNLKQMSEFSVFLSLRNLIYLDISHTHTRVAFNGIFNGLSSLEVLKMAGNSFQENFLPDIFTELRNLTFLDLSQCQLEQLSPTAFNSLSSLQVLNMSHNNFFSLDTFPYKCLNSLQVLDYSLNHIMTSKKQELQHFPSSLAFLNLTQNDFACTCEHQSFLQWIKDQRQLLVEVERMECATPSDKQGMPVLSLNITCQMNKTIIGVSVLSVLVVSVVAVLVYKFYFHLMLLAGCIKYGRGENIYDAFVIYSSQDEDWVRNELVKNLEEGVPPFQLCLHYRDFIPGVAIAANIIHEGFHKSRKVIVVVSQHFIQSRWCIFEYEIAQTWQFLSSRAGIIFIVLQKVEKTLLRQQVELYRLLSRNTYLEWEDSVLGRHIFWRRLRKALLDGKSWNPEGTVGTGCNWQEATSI
Sequence of TLR4/MD-2 (O00206 24-631 limits assumed): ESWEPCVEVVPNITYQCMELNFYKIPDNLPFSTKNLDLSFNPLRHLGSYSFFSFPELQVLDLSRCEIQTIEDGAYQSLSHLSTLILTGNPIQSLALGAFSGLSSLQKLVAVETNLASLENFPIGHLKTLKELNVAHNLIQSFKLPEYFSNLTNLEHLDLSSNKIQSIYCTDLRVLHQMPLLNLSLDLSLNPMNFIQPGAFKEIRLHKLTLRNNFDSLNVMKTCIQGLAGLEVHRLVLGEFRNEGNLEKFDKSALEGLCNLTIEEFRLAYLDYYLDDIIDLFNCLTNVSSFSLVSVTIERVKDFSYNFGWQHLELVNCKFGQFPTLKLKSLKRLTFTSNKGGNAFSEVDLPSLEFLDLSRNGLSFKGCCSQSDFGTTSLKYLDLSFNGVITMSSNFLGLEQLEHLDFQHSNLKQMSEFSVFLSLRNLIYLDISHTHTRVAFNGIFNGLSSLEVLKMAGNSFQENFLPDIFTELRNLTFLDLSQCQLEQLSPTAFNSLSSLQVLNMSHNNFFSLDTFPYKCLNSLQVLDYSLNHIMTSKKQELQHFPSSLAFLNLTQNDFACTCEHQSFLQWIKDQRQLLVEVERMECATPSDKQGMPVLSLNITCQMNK
Sequence of TLR4/MD-2 (Q9Y6Y9 17-160 limits assumed): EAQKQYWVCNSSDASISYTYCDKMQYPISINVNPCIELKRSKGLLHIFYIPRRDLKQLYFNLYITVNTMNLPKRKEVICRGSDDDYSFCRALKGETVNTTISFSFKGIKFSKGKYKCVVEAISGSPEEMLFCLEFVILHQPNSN
Sequence of TLR4 (Homo sapiens, UniProt O00206) (O00206 24-839): as the sequence (O00206 24-839, one chain of several) above

With Polymyxin B [PMB] the cell survival rate (RAW 264.7 cells; 50 μM peptide) was 30.6%, the cell survival rate (RAW 264.7 cells; 100 μM peptide) was 15.5% and the “reduction of endotoxin levels” value ([1]; 1 mg/kg i.p., E. coli K1 5 × 10^6 CFU/mouse, 16 h later, n = 5) was 34.6%. The “ALT level reduced to” value [1, 8] was 19.4%, the “AST level reduced to” value [1, 8] was 25.7% and the “BUN level reduced to” value [1, 8] was 16.7%. The “serum and lung tissue levels of TNF-α and IL-6, in words” value ([1]; 1 mg/kg, compared to E. coli K1–infected control mice, ELISA) was “significantly reduced”, the “lung tissue histology, in words” value ([1]; 1 mg/kg, hematoxylin and eosin, neutrophil infiltration) was “significantly protected against lung damage” and the “competitive displacement of prebound LPS on RAW 264.7 cells” value [2] was “no competitive impact”. The “elevation of blood urea nitrogen (BUN) level” value (ICR mice; [9]) was 26.6%, the “elevation of serum creatinine level” value (ICR mice; [9]) was 37.1% and the “increase of ALT level” value (ICR mice; [9]) was 30.6%. The “increase of AST level” value (ICR mice; [9]) was 17.8% and the “kidney histology, in words” value (ICR mice) was “notable kidney damage”.
With “RWKIFKKIEKVGRNVRDGIIKAGPAVAVVGQAATVVK-NH2 [Papiliocin]” the cell survival rate (RAW 264.7 cells; 50 μM peptide) was 100%, the cell survival rate (RAW 264.7 cells; 100 μM peptide) was 78.0% and the Kd (TLR4 [3]) was 0.41 µM. It also gave a Kd (TLR4/MD-2) of 3.7 µM, a kon (TLR4/MD-2; read-out: association rate, TLR4/MD-2 complex) of 3850 M⁻¹ s⁻¹ and a koff (TLR4/MD-2; read-out: dissociation rate, TLR4/MD-2 complex) of 0.0141 s⁻¹. For the same substance, the “change in creatinine level compared to the control, in words” value (ICR mice; 5 mg/kg/day for 5 d and 20 mg/kg twice per day for 3 d, i.p.) was “neither lower dose of PMB nor any dose of papiliocin induced any aberrant changes in creatine level”, the “kidney histology, in words” value (ICR mice) was “did not show any signs of morphology changes in the kidneys” and the Kd (MD-2 [4]) was 1.1 µM.
For lipopolysaccharide [LPS], the Kd (TLR4 [5]) is listed as 14.1 µM and the Kd (MD-2 [6]) is listed as 8.7 µM.
papiliocin (peptide) showed a koff [7] of 0.0141 s⁻¹ and a kon [7] of 3850 M⁻¹ s⁻¹.
In the case of papiliocin G23P (peptide), the fold lower affinity compared to papiliocin [7] is reported as 100 fold.
With papiliocin P24G (peptide) the fold lower affinity compared to papiliocin [7] was 10 fold.
